Screening data from PubChem.
NALP1 yeast inh = NALP1 inflammasome inhibitors in reconstituted yeast, colorimetric, S. cerevisiae, triplicate retest; S. cerevisiae NALP1/ASC/caspase-1 growth, X-gal OD620, 72 h; 280,000 tested, 0.61% active; inhibition, % at 10 µM; in the data active means inhibition mostly above about 24%, no sharp cut-off; inactive means mostly below about 32%
Calb FLC = C. albicans growth inhibition with fluconazole, primary screen, CaCi-2 strain, Alamar Blue fluorescence. C. albicans CaCi-2 + fluconazole, 48 h. growth inhibition, % (concentration not given with the values). 300,000 tested, 0.57% active. AID 1979, 2009;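 active means growth inhibition above about 58% in most replicates, limit read from the data, passing the limit was not always enough; inconclusive means exactly half the replicates above a set limit; inactive means most replicates below a set limit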;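 further: all wells also contain fluconazole at 8 µg/ml as a sub-toxic cotreatment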
PolyA inh = polyadenylation inhibitors in yeast reporter cells, primary screen, luminescence, S. cerevisiae | AID 1875, 2009 | S. cerevisiae SKY197-pL101 polyadenylation reporter, beta-gal luminescence; efflux-impaired pdr1/pdr3 knockout yeast; score 100 = 6 SD above DMSO | activity score, % at 12 µM | 300,000 tested, 0.02% active;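 active means lowest replicate activity score at least 50, where 100 means six control SD above control mean; inconclusive means lowest score under 50 but half or more replicates reach 50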;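 further: yeast exposed to compound for 9 h at 30 °C; higher score means more reporter readthrough which indicates perturbed polyadenylation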
T cruzi inh = inhibitors of intracellular T. cruzi growth, primary screen, luminescence, NIH3T3 host cells | T. cruzi beta-gal in NIH3T3, 90 h | inhibition, % (test concentration not listed) | 300,000 tested, 1.4% active;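 active means mean inhibition across valid replicates above about 55%, limit read from the data; inconclusive means mean below that limit but half or more replicates reach it; inactive means mean below it, under half of replicates reach it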;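 further: signal also drops with host cell toxicity which is not excluded here; higher percent means less beta-gal luminescence so fewer parasites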
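Test system: β-gal T. cruzi (Tulahuen C4) inside NIH/3T3 cells / Quantity: 5,000 cells/well / Measured by: luminescence from GalScreen with 0.05% NP40, read after 60 min / Medium: DMEM plus 2% FBS / Measure: parasite load inhibition, % / Reagent: Tulahuen C4 trypomastigotes, 5000/well / Schedule: co-culture of at least 90 h after 3 h attachment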
NALP3 yeast inh = NALP3 inflammasome inhibitors in reconstituted yeast, primary screen, luminescence, uHTS; Yeast reconstituted NLRP3/ASC/caspase-1, beta-gal luminescence, 24 h; inhibition, % at 10 µM; 330,000 tested, 0.39% active; AID 2825, 2010;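 active means inhibition of 50% or more; inactive means inhibition below 50%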
L major viab = Leishmania major promastigote growth inhibition, primary screen; Leishmania major promastigotes, resazurin fluorescence viability; inhibition, % at 10 µM; 200,000 tested, 9% active; AID 1063, 2008; in the data active means inhibition above about 50%;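 further: promastigotes grown with compound for 44 hours at 28 °C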
Numbers stand for hits; - = inactive; ? = inconclusive; . = no result shown. Only a selection was taken, and hits are over-represented in it overall.

SMILES	NALP1 yeast inh	Calb FLC	PolyA inh	T cruzi inh	NALP3 yeast inh	L major viab
COc1ccc(Cl)cc1Nc1nc2ccc(C)cc2n2cnnc12	-	-	-	-	-	.
c1ccc(CN2CCN(c3nc(N4CCOCC4)c4ccccc4n3)CC2)cc1	.	-	-	-	-	-
NC(N)=N/N=C/c1ccc(Cl)cc1Cl	-	-	-	62	-	.
COc1ccc(C/C(O)=C(\C#N)c2nc3ccccc3s2)cc1	-	94	-	-	-	-
COc1cc(CNCCSc2nnnn2C)cc(Br)c1OCc1ccc(F)cc1	-	-	-	-	-	95.0
O=C(Cc1csc(N2CCOCC2)n1)N/N=C/c1ccc(Cl)cc1Cl	-	-	-	-	-	69
COc1ccc(NC(=O)CCSc2nc(C)cs2)cc1	-	-	?	-	-	.
COc1ccc(/C=C/C(=O)c2cc(F)ccc2OC(=O)c2ccccc2OC)cc1OC	-	-	-	-	.	-
CC(Cc1cccs1)NC(=O)Nc1cccc(Cl)c1 (configuration not stated)	-	-	-	-	-	68
CC(C)[C@H](NC(=O)c1ccccc1)C(=O)OCC(=O)Nc1sccc1C(N)=O	.	.	.	.	-	.
O=C(CNC(=O)c1ccccc1)N/N=C/c1cc(Br)ccc1O	-	-	-	-	-	80
COc1ccc(NS(=O)(=O)c2ccc3c(c2)OCCO3)cc1OC	-	-	-	-	-	.
COc1ccc(OC)c(/C=C2\Oc3cc(OCC(=O)N4CCC(C(=O)O)CC4)ccc3C2=O)c1	-	-	-	-	-	.
CCCN1CCC(NC(=S)Nc2cccc(Cl)c2Cl)CC1	-	-	-	-	-	82
CC1=Nc2ccccc2N=C(NC(=O)c2ccccc2)C1c1ccccc1 (configuration not stated)	-	-	-	-	-	54
COc1ccc(C2=NS(=O)(=O)N(C)C(C(=O)NCc3ccc4c(c3)OCO4)=C2)cc1OC	-	-	-	-	-	.
Cc1ccc2nc(Cl)c(C3CC(c4cccs4)=NN3S(C)(=O)=O)cc2c1 (configuration not stated)	-	-	-	-	-	84.4
COC(=O)c1c(NC(=O)CSc2nc3nc(C)cc(C)n3n2)sc(C)c1C	-	?	-	-	-	52
CN1CCN(C(c2ccc(C(F)(F)F)cc2)c2ccc3cccnc3c2O)CC1 (configuration not stated)	-	97	-	71	-	.
COc1cccc(CN2CCCN(S(=O)(=O)c3ccc(Br)cc3)CC2)c1	-	-	-	-	-	92.6
CNC(=O)COC(=O)c1c2c(nc3ccccc13)CCC2	-	110.1	-	-	-	.
CCC1CCC(C(=O)NC(C(=O)NCCc2ccc(S(N)(=O)=O)cc2)C(C)C)CC1 (configuration not stated)	-	-	-	-	-	.
CCc1nnc(NC(=O)c2ccc3nc(CC)c(CC)nc3c2)s1	-	-	-	-	-	-
CCCCCCCCCC(=O)O	.	.	.	.	-	.
Cc1c(Cl)cccc1NC(=S)NC1CCCC1	-	-	-	-	-	.
SMILES	NALP1 yeast inh	Calb FLC	PolyA inh	T cruzi inh	NALP3 yeast inh	L major viab
CCOC(=O)N1CCN(CC(O)COc2ccccc2C(C)CC)CC1 (configuration not stated)	26	-	-	-	-	91
O=S(=O)(Cc1ccccc1)N1CCc2ccccc21	-	100	-	-	-	100
CCOC(=O)C(CCCCOc1cccc(CC)c1)C(=O)OCC	-	-	-	-	-	-
CC1CCCN(C(=O)CN2C(=O)CSc3ccc(S(=O)(=O)N4CCOCC4)cc32)C1 (configuration not stated)	-	-	-	-	-	.
CCOC(=O)c1c(/N=C/N(C)C)sc(/C=N/Nc2ccccc2)c1-c1ccc(Cl)cc1	-	-	-	-	-	94
Cc1cc(C)n(S(=O)(=O)c2cccc(Cl)c2Cl)n1	-	-	-	-	-	-
Cc1ccc2cc(C3CC(c4cccs4)=NN3S(C)(=O)=O)c(Cl)nc2c1 (configuration not stated)	-	-	-	-	-	.
N=c1n(Cc2ccccc2)c2ccccc2n1CC(O)c1ccccc1 (configuration not stated)	-	-	-	-	-	-
COc1ccccc1NS(=O)(=O)c1cc(NC(=O)c2sccc2C)ccc1N1CCCC1	-	-	-	-	-	64
Cc1cc(NC(=O)c2cccc(Br)c2)no1	.	-	-	-	-	.
COc1cccc(/C=N/NC(=O)c2c(C)nc3ccc(Br)cn23)c1O	-	109	-	69	-	100
CC(=O)[C@@H]1[C@@H](C(=O)c2ccccc2)[C@]2(C(=O)Nc3ccccc32)[C@H]2C=Cc3cc(F)ccc3N12	-	-	-	-	-	-
Cc1cc(C)c2c(c1)/C(=N/NS(=O)(=O)c1ccc(Br)cc1)CCC2	38	-	-	-	-	-
CCCCN1CC[C@H]2C=CC[C@@H](C(=O)Nc3ccc(Cl)c(C(F)(F)F)c3)[C@H]2C1=O	.	109	-	-	-	.
Cc1ccsc1CNC12CC3CC(CC(C3)C1)C2	-	-	-	-	-	-
CCOc1ccccc1Oc1c(C)oc2c(CN3CCN(C)CC3)c(O)ccc2c1=O	-	.	.	.	-	75.3
CN1/C(=C\C(=O)COC(=O)Cn2nnc(-c3ccccc3)n2)C(C)(C)c2ccccc21	-	-	-	-	-	90
CC1CCCC(C)N1C(=O)COC(=O)c1ccc(S(=O)(=O)N(C)c2ccccc2)cc1 (configuration not stated)	.	.	.	.	-	.
O=C(Nc1ccc2ccccc2c1)C(c1ccccc1)C1CCCC1 (configuration not stated)	-	-	-	63.7	-	-
Oc1c(C(c2cccs2)N2CCN(c3ccccc3)CC2)ccc2cccnc12 (configuration not stated)	-	.	.	.	-	84
O=C(CNC(=O)c1ccccc1Cl)N/N=C/c1ccc([N+](=O)[O-])s1	-	-	-	-	-	99
O=C(N/N=C/c1ccco1)c1cccc([N+](=O)[O-])c1	-	-	-	-	-	-
COc1ccc(-n2nc3c(N4CCC(C(=O)N5CCCCCC5)CC4)nnc(C)c3c2C)cc1	-	-	-	59	-	.
